Source: ChEMBL document CHEMBL4673340 (J Med Chem, 2020)
Active and inactive are the calls of the source. The calls are words filed in the database; no cut-off is given here.

Assays:
[1] = biological target: Poly [ADP-ribose] polymerase 2 (Homo sapiens, UniProt Q9UGN5); assay: Inhibition of PARP-2 (unknown origin) pre-incubated for 30 mins before addition of activated DNA and NAD by chemiluminescent assay
[2] = Oral bioavailability in Sprague-Dawley rat at 5 mg/kg by LC-MS/MS analysis; assay type: ADME, organism-based; conditions: in vivo
Procedure, shortened: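 Pharmacokinetics in Sprague-Dawley rats, three per group. iv 2 mg/kg in 38% DMA in water; po 5 mg/kg. Plasma was protein-precipitated, diluted with water and analysed by LC-MS/MS using an acetonitrile/0.1% formic acid gradient. Values are means of three rats.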

[3] = Clearance in rat at 5 mg/kg, po by LC-MS/MS analysis; assay type: ADME, organism-based; conditions: in vivo
[4] = AUC (0 to 24 hrs) in rat at 5 mg/kg, po by LC-MS/MS analysis; assay type: ADME, organism-based; design: time < 24 hr, route oral, dose 5 mg/kg; conditions: in vivo
[5] = Clearance in mouse liver microsomes; assay type: ADME, Microsome; conditions: read-out: CLH
[6] = biological target: hERG (KCNH2) (Homo sapiens, UniProt Q12809); assay: Inhibition of human ERG activity at 20 uM by functional cellular assay
[7] = biological target: T1, Poly [ADP-ribose] polymerase 1 (Homo sapiens, UniProt P09874); assay: Inhibition of PARP-1 in human HeLa cells incubated for 18 hrs in presence of H2O2; assay type: cell-based
[8] = biological target: T1, Poly [ADP-ribose] polymerase 1; assay: Inhibition of human PARP-1 catalytic domain (662 to 1011 residues) expressed in Escherichia coli BL21(DE3) cells pre-incubated for 30 mins before addition of activated DNA and NAD by fluorescence based assay
[9] = Solubility of the compound; assay type: physicochemical
[10] = system: MDA-MB-436; assay: Antitumor activity against human MDA-MB-436 cells xenografted in BALB/c nude mouse assessed as inhibition of tumor growth at 25 to 50 mg/kg, po BID for 28 days followed by treatment was interruption and monitored for additional 2 months; assay type: functional, organism-based; conditions: dose 25-50 mg/kg, time 28.0 day
Procedure, shortened: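 Female 8-week-old BALB/c nude mice receive 5 × 10⁶ cells in PBS:Matrigel 1:1 subcutaneously in the right flank. […] Tumors are then monitored 2 more months. Caliper volume V = 0.5ab² is taken twice weekly.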

[11] = system: NCI-H209; assay: Antitumor activity against human NCI-H209 cells xenografted in BALB/c nude mouse assessed as tumor relapse at 50 mg/kg, po QD for 5 consecutive days at start of study and again 14 days later and measured after 48 days; assay type: functional, organism-based; conditions: time 19.0 day
Procedure, shortened: (§1)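 Female BALB/c nude mice are implanted subcutaneously with 1 × 10⁷ H209 cells in cold PBS. At ~175 mm³ they are randomized into four groups of 8. TMZ is given orally in 0.5% MC at 10 mL/kg, QD on days 1–5 and 15–19. Caliper tumor volume (0.5ab²) is measured twice weekly and reported as mean ± SEM.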

[12] = system: NCI-H209; assay: Antitumor activity against human NCI-H209 cells xenografted in BALB/c nude mouse assessed as PR rate at 50 mg/kg, po QD for 5 consecutive days at start of study and again 14 days later; assay type: functional; conditions: time 19 day; procedure, shortened: as §1
[13] = system: NCI-H209; assay: Antitumor activity against human NCI-H209 cells xenografted in BALB/c nude mouse assessed as inhibition of tumor growth at 50 mg/kg, po QD for 5 consecutive days at start of study and again 14 days later; assay type: functional, organism-based; conditions: time 19.0 day; procedure, shortened: as §1

hERG (KCNH2), sequence (Q12809 whole entry): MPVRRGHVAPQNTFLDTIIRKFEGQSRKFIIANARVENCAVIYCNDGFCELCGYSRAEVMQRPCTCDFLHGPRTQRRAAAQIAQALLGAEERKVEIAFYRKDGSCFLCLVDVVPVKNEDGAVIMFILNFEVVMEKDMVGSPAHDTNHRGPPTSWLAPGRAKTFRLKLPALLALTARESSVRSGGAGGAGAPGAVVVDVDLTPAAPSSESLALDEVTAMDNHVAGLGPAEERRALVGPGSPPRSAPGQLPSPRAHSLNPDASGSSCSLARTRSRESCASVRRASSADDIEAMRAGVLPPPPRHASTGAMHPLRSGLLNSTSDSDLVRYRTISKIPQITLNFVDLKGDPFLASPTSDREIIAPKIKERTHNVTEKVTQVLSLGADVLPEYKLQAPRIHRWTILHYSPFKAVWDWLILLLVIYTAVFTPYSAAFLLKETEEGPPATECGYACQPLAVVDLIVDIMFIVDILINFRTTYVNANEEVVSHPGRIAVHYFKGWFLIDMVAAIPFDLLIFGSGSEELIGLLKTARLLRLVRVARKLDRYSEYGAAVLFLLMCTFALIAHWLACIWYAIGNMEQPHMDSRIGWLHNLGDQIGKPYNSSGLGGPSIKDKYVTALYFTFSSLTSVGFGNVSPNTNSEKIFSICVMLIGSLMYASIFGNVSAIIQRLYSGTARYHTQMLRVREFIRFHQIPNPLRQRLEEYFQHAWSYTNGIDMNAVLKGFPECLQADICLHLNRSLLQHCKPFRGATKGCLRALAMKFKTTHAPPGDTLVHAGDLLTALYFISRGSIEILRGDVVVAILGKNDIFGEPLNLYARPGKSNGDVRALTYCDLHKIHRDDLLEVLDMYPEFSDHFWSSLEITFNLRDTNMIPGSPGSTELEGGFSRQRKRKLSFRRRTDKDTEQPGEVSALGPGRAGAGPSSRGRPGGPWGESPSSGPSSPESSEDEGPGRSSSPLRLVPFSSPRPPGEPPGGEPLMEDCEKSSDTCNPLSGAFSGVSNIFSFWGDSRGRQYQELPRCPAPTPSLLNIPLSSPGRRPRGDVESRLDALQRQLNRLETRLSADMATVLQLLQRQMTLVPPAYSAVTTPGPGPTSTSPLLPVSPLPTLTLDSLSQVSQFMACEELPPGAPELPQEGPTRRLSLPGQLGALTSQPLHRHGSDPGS
Poly [ADP-ribose] polymerase 2, sequence (Q9UGN5 whole entry): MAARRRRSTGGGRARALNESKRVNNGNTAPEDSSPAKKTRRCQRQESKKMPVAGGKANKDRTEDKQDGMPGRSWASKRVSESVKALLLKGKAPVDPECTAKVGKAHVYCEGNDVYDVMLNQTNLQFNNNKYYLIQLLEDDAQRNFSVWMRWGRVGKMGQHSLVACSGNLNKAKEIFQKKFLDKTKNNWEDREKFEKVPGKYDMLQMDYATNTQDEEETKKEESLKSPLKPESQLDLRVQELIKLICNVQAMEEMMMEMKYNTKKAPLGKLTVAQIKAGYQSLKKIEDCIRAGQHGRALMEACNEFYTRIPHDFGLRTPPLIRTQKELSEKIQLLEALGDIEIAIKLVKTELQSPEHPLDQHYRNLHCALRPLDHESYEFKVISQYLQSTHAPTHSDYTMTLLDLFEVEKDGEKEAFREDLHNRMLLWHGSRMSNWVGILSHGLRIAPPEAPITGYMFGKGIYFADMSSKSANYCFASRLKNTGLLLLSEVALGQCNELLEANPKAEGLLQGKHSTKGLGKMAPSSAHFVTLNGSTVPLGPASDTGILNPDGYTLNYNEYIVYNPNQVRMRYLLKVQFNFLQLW
T1 sequence (P09874 whole entry, the tested form may be a part): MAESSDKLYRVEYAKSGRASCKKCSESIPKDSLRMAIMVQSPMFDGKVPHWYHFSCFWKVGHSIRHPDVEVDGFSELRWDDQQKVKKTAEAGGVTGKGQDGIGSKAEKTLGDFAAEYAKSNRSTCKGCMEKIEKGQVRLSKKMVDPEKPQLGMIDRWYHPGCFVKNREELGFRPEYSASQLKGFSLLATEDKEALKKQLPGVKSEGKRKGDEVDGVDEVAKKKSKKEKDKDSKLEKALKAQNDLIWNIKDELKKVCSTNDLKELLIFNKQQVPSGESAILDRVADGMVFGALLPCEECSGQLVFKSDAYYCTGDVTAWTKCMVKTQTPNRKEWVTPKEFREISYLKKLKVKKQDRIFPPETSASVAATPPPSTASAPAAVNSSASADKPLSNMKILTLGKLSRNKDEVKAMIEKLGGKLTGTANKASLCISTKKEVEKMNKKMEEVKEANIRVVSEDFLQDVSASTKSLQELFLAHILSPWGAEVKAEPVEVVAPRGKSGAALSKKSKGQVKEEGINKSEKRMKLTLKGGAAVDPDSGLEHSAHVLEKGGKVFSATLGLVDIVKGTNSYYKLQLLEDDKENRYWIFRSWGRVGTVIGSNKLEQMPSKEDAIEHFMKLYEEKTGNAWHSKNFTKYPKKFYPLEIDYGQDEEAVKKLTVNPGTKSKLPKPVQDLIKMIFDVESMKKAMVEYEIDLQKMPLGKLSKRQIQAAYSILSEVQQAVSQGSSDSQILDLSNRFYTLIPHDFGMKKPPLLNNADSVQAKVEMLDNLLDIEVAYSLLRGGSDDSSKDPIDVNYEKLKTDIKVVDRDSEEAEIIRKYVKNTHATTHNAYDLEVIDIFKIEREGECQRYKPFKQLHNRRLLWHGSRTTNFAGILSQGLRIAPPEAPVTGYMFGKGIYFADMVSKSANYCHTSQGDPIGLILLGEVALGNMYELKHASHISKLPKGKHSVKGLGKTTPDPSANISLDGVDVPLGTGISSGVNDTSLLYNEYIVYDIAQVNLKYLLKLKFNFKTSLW

| SMILES | inhibition at 20 µM [6] | EC50 [7] | IC50 [8] | further results |
| --- | --- | --- | --- | --- |
| O=C1NN=C2CC(c3ccccc3)Cc3[nH]c4cc(F)cc1c4c32 (stereo not drawn) |  |  |  | IC50 [1]: 1.8 nM |
| CC(C)N1CC2=NNC(=O)c3cccc4[nH]c(c2c34)C1 | 39% |  |  | bioavailability [2]: 19%; CL/F [3]: 114 mL/min/kg; AUC(0-t) at 24 h [4]: 141 ng·h/mL; CLint scaled [5]: 174 mL/min/kg |
| CN1CC2=NNC(=O)c3cc(F)cc4[nH]c(c2c34)C1 |  |  |  | CLint scaled [5]: 275 mL/min/kg |
| CC1CC2=NNC(=O)c3cc(F)cc4[nH]c(c2c34)C1 (stereo not drawn) |  | 2.7 nM | 4.9 nM | IC50 [1]: 1.3 nM |
| CC1(C)CC2=NNC(=O)c3cccc4c3c2c(n4CCO)C1 |  | 176 nM |  |  |
| CC1(C)CC2=NNC(=O)c3cc(F)cc4[nH]c(c2c34)C1 | 32% |  |  |  |
| CC1(C)CCc2[nH]c3cc(F)cc4c3c2C1=NNC4=O |  | 45.5 nM | 28.8 nM |  |
| O=C1NN=C2CN(C(=O)C3CC3)Cc3[nH]c4cccc1c4c32 | 12% |  |  | CL/F [3]: 114 mL/min/kg; CLint scaled [5]: 250 mL/min/kg |
| CC(C)C1CC2=NNC(=O)c3cc(F)cc4[nH]c(c2c34)C1 (stereo not drawn) |  |  |  | IC50 [1]: 0.7 nM |
| CCN(CC)CCn1c2c3c4c(cccc41)C(=O)NN=C3CC(C)(C)C2 | 95% |  |  | solubility [9]: Soluble |
| CN(C)CCn1c2c3c4c(cc(F)cc41)C(=O)NN=C3CC(C)(C)C2 | 73% |  |  | solubility [9]: Soluble; IC50 [1]: 0.3 nM |
| CC1(C)CC2=NNC(=O)c3cccc4c3c2c(n4CCN2CCCC2)C1 | 97% |  |  | solubility [9]: Soluble |
| O=C1NN=C2CCCCc3[nH]c4cc(F)cc1c4c32 |  |  |  | IC50 [1]: 0.7 nM |
| CC(C)(N)C(=O)N1CC2=NNC(=O)c3cccc4[nH]c(c2c34)C1 | 43% |  |  |  |
| CN(C)CCn1c2c3c4c(cccc41)C(=O)NN=C3CC(C)(C)C2 | 77% |  |  | solubility [9]: Soluble; IC50 [1]: 0.3 nM |
| CC1(C)CC2=NNC(=O)c3cccc4c3c2c(n4CCN2CCCCC2)C1 | 92% |  |  | solubility [9]: Soluble |
| CC12CCCN1Cc1[nH]c3cc(F)cc4c3c1C2=NNC4=O (stereo not drawn) |  | 54.7 nM | 73 nM |  |
| NC1(C(=O)N2CC3=NNC(=O)c4cc(F)cc5[nH]c(c3c45)C2)CC1 |  | 22 nM | 9.9 nM |  |
| O=C1NN=C2CN(C(=O)[C@@H]3CCCN3)Cc3[nH]c4cc(F)cc1c4c32 |  | 11.7 nM | 6.6 nM |  |
| O=C1NN=C2CN(S(=O)(=O)C3CC3)Cc3[nH]c4cc(F)cc1c4c32 |  | 9.3 nM | 8 nM |  |
| O=C1NN=C2CN(C(=O)C3(c4ccccc4)CC3)Cc3[nH]c4cc(F)cc1c4c32 |  | 24.1 nM | 28.1 nM | CL/F [3]: 71 mL/min/kg |
| CNCCn1c2c3c4c(cccc41)C(=O)NN=C3CC(C)(C)C2 |  | 0.5 nM | 7 nM |  |
| CC1(C)C(=O)C2=NNC(=O)c3cc(F)cc4[nH]c(c2c34)C1=O |  | 76.1 nM | 13.1 nM |  |
| CC1(C(=O)N2CC3=NNC(=O)c4cc(F)cc5[nH]c(c3c45)C2)CC1 |  | 15.4 nM | 9.8 nM |  |
| O=C1NN=C2CN(C(=O)C3(O)CC3)Cc3[nH]c4cc(F)cc1c4c32 |  | 3.5 nM | 4.7 nM |  |
| CC1(C)C(C(=O)N2CC3=NNC(=O)c4cc(F)cc5[nH]c(c3c45)C2)C1(C)C |  | 16.6 nM | 17.9 nM |  |
| O=C(c1cc(Cc2n[nH]c(=O)c3ccccc23)ccc1F)N1CCN(C(=O)C2CC2)CC1 [OLAPARIB] |  |  |  | TGI [10]: Active; bioavailability [2]: 10% |
| Cn1nnc2c(C(N)=O)ncn2c1=O [TEMOZOLOMIDE] |  |  |  | Activity [11]: inactive; Activity [12]: 13%; TGI [13]: Active |
